# Assay outcomes from PubChem BioAssay.
# Compounds with a hit are over-represented: about 2.3% of the library has one in this group of screens.
# Cneo AK release: Cryptococcus neoformans cell lysis inducers, primary screen, AK release luminescence, single concentration | C. neoformans lysis, adenylate kinase release luminescence, 4 h; normalised: neutral wells 0, clomiphene wells 100 | lysis activity, % at 15 µM | 360,000 tested, 0.2% active;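 active = mean lysis activity across replicates of at least 80%, whatever share of replicates individually reach that level; inactive = mean lysis activity below 80%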
#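 Test system: log-phase Cryptococcus neoformans yeast cells. Input: 5 × 10^6 yeast cells/mL. Medium: fresh YPD growth medium. Doses: single dose. Incubation: static 4 h at 37 °C with compound, 1 h detection. Measured by: luminescent adenylate kinase detection reagent. Read-out: signal increase indicating cell lysis. Benchmarks: Clomiphene.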
# DENV2 CPE rescue: inhibitors of DENV2 cytopathic effect, primary screen, cell-based, plate reader, single concentration | DENV2-infected cells, cytopathic effect rescue | CPE inhibition, % at 9.99 µM | 350,000 tested, 1.7% active | AID 651640, 2012; in the data active = CPE inhibition above about 20%, passing the limit was not always enough; inconclusive = no clear call, values can overlap the other calls; tested in BHK-21 cells
# PDI turbidity: inhibitors of human PDI, primary screen, biochemical, turbidity, single point, plate reader; PDI insulin aggregation turbidity, A650, 90 min; inhibition, % at 10 µM; 350,000 tested, 0.052% active; AID 588391, 2011;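 active = mean inhibition across replicates of 30% or more, whatever share of single replicates reach that level; inconclusive = mean inhibition below 30% while every single replicate reaches 30%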
# Target sequence (P07237 whole entry, looked up): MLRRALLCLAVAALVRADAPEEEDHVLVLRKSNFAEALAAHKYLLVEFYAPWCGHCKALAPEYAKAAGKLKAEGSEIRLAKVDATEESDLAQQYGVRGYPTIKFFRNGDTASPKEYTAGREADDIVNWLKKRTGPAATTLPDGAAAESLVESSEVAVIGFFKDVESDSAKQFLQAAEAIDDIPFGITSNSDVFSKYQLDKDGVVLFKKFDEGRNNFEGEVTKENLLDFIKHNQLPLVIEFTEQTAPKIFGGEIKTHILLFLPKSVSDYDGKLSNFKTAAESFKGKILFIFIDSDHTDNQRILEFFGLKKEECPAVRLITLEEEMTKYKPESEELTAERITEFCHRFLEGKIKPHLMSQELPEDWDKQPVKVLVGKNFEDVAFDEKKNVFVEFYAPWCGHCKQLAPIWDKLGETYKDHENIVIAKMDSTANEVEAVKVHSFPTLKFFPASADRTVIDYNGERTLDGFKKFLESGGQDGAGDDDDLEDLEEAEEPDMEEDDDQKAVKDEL
# ERp5 inh: inhibitors of ERp5-driven insulin aggregation, primary screen, biochemical, turbidity, absorbance 650 nm, single point; inhibition, % at 9.99 µM; 350,000 tested, 0.05% active; Protein disulfide-isomerase A6 (Homo sapiens), Q15084; 90 min; AID 651711, 2012;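 active = mean replicate inhibition above about 25%, with every replicate also reaching it, limit read from the data, passing the limit was not always enough; inconclusive = only one of those two criteria met; inactive = neither criterion met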
# C2C12 statin: suppressors of statin myotoxicity in C2C12 myotubes, primary screen, cell-based, single point, plate reader; C2C12 myotubes + simvastatin, ATP luminescence, 48 h; scaled: DMSO 0, geranylgeraniol control 100; rescue of ATP level, % at 7.49 µM; 330,000 tested, 0.78% active; AID 602340, 2012;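 active = mean ATP rescue above about 67%, or every replicate alone reaching that limit, limit read from the data, passing the limit was not always enough; inconclusive = no clear call, values can overlap the other calls; inactive = mean under the limit and some replicate under it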;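 also: myotubes were challenged with 10 µM simvastatin during compound exposure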
# F508del corr: F508del CFTR correction, initial screen, CFBE line, single point | CFBE cells, YFP halide quenching; stimulated with forskolin plus potentiator P3; % fluorescence drop versus neutral controls | 350,000 tested, 0.36% active | activity (quench increase), % at 7.58 µM;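 active = mean added fluorescence quench of at least 8% versus neutral control, with both replicates also reaching 8%; inconclusive = only one of the mean or replicate conditions met; inactive = mean below 8% and not both replicates reaching 8%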;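 also: cells transiently co-express mutant CFTR-F508del with the halide-sensitive YFP; corrector assay measuring rescue of mutant channel to the surface after 24 h compound exposure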
# Hits are given with their value; – = inactive; ? = inconclusive; · = no result given; ! = not confirmed by another sample.
SMILES,Cneo AK release,DENV2 CPE rescue,PDI turbidity,ERp5 inh,C2C12 statin,F508del corr
O=C(Cc1ccccn1)NCC[C@H]1CC[C@H](NC(=O)Nc2ccc(C(F)(F)F)cc2)[C@H](CO)O1,–,–,·,–,–,22
C[C@H]1CCCCO[C@@H](CN(C)S(=O)(=O)c2cn(C)cn2)[C@@H](C)CN([C@@H](C)CO)C(=O)c2cc(NS(=O)(=O)c3cccs3)ccc2O1,–,–,·,–,–,–
C[C@@H]1CN([C@H](C)CO)C(=O)c2cc(NS(=O)(=O)c3cn(C)cn3)ccc2O[C@H]1CN(C)Cc1ccccc1,–,20.8,·,–,–,–
C[C@H](CO)N1C[C@H](C)[C@@H](CN(C)Cc2ccccc2)Oc2cc(Br)ccc2S1(=O)=O,–,?,·,–,–,–
O=C(CN1CCOCC1)N1CCCCN2[C@H](CO)[C@H](c3ccc(C#Cc4ccccc4F)cc3)[C@@H]2C1,–,48,·,–,–,–
O=C(C[C@H]1CC[C@@H]2[C@H](COC[C@H](O)CN2Cc2cccc(-c3ccncc3)c2)O1)N1CCCCC1,–,–,·,–,–,–
CC(=O)Nc1ccc(NC(=O)COC(=O)[C@@H]2CCCN2C(=O)c2cccs2)cc1,–,–,–,–,–,–
COc1ccc(-c2cc(C)no2)cc1S(=O)(=O)N1CCN(c2cccc(C)c2)C(C)C1 (stereo not drawn),–,–,–,–,–,–
O=C(Cc1ccccn1)NCC[C@H]1CC[C@@H](NC(=O)Nc2ccc(F)cc2)[C@@H](CO)O1,–,–,·,–,–,–
Cc1cc(=O)oc2cc(OCC(=O)NC3CC(C)(C)NC(C)(C)C3)ccc12,–,–,–,–,–,–
COc1ccc(C(=O)Nc2ccccc2C(=O)Nc2ccccc2)cc1,–,–,–,–,–,8.8
Nc1nn(-c2ccccc2)c(N)c1N=Nc1ccc2c(c1)OCO2,·,·,–,·,·,·
Cc1ccc(S(=O)(=O)N(C)Cc2ccc(-c3nnco3)cc2)cc1,–,·,–,·,108,·
CCCCCC1CC(CC(=O)O)C(=O)O1 (stereo not drawn),–,·,–,·,119.3,·
CCOC(=O)c1sc(NC(=O)CN(CC(C)C)CC(C)C)c(C(=O)OCC)c1C,–,·,–,·,74,·
COCC#Cc1ccc([C@H]2[C@@H](CO)N3CCCCN(Cc4cccnc4)C[C@@H]23)cc1,–,57,·,–,·,–
CC=Cc1ccc2n(c1=O)C[C@H]1[C@H](CO)[C@@H](C(=O)NCCCN(C)C)[C@@H]2N1C(=O)c1ccccc1 (mixture of isomers),·,–,·,·,·,–
C[C@@H]1CN([C@@H](C)CO)C(=O)Cc2cc(NC(=O)Cc3cn(C)c4ccccc34)ccc2O[C@H]1CN(C)Cc1ccc(Cl)c(Cl)c1,–,–,·,–,71.8,–
CC(=O)N[C@H]1CC[C@@H](CCNC(=O)C2CCCC2)O[C@@H]1CO,–,27.0,·,–,–,–
COc1ccc(NC(=O)N(C)C[C@H]2OCCCC[C@H](C)Oc3ccc(NS(=O)(=O)c4ccccc4)cc3C(=O)N([C@H](C)CO)C[C@@H]2C)cc1,–,–,·,–,·,–
Nc1nn(-c2ccccc2)c(N)c1N=Nc1cccc(F)c1,–,–,–,–,·,11
C[C@H](CO)N1C[C@H](C)[C@H](CN(C)S(=O)(=O)c2cn(C)cn2)Oc2ccc(NS(=O)(=O)c3cn(C)cn3)cc2CC1=O,–,–,·,–,–,–
Cc1noc(C)c1S(=O)(=O)Nc1ccc2c(c1)CC(=O)N([C@H](C)CO)C[C@@H](C)[C@H](CN(C)Cc1ccc(C(=O)Nc3ccccc3N)cc1)O2,·,–,·,–,·,–
CN(Cc1cccs1)C(=O)c1cccc(S(=O)(=O)N2CCCCCC2)c1,–,–,–,–,–,31
CC1CCCN(C(=O)c2ccc(S(=O)(=O)Nc3ccccc3Cl)cc2)C1 (stereo not drawn),–,83,–,–,–,–
SMILES,Cneo AK release,DENV2 CPE rescue,PDI turbidity,ERp5 inh,C2C12 statin,F508del corr
CC(=O)OC1CCC2C3CCC4=CC(=O)CCC4(C)C3CCC2(C)[C@]1(C)O (stereo partly drawn),–,106,–,–,–,–
O=C(Nc1ccc(F)cc1)N1C[C@@H]2[C@H](c3ccccc31)[C@@H](CO)N2Cc1ccccc1Cl,–,?,·,–,–,–
C[C@@H]1CN([C@H](C)CO)C(=O)c2cccc(NC(=O)C3CC3)c2O[C@H]1CN(C)S(=O)(=O)c1cccs1,–,34,·,–,–,–
O=C(c1ccccc1)N1CC(=O)N2[C@H](CO)[C@H](c3ccc(C#CC4CC4)cc3)[C@H]2C1,·,–,·,–,·,–
O=C(Cc1cccc(NC(=O)C2CCCN(C(=O)C3CC3)C2)c1)Nc1cccc(C(=O)N2CCCC2)c1 (stereo not drawn),–,–,–,–,–,–
O=C(C[C@@H]1CC[C@H]2[C@@H](COC[C@@H](O)CN2S(=O)(=O)c2ccc(Cl)cc2)O1)N[C@H]1CCN(Cc2ccccc2)C1,–,–,·,–,–,–
COc1ccc(NC(=O)N(C)C[C@@H]2Oc3ccc(NC(=O)Nc4ccccc4)cc3CC(=O)N([C@@H](C)CO)C[C@@H]2C)cc1,–,25,·,–,–,–
CCCNC(=O)N[C@H]1CC[C@H](CCn2cc(C3CCCCC3)nn2)O[C@H]1CO,–,–,·,–,–,–
O=C(Cc1cccc(NC(=O)C2CCCN(C(=O)C3CC3)C2)c1)Nc1cccc(C(=O)N2CCCCC2)c1 (stereo not drawn),–,59,–,–,–,–
CCC(C(=O)Nc1c(C)cccc1C)n1c(-c2ccc(=O)[nH]c2)nc2ccccc21 (stereo not drawn),·,33,·,–,·,–
Cc1ccccc1CN1CCCOCCS1(=O)=O,–,–,–,–,–,–
CN(C)C(=O)c1ccc(-c2ccc([C@@H]3[C@@H](C#N)N(C(=O)C4CCC4)[C@H]3CO)cc2)cc1,–,–,·,–,–,–
CCOC(=O)N1CCC(C(=O)Nc2ccc(OCC)cc2)CC1,–,–,·,–,–,9.8
C[C@H]1CN([C@@H](C)CO)C(=O)c2cc(NS(=O)(=O)c3cn(C)cn3)ccc2O[C@@H]1CN(C)Cc1ccccc1,–,23.7,·,–,–,–
O=C(C[C@H]1CC[C@H]2[C@@H](COC[C@@H](O)CN2CC2CCOCC2)O1)NCC1CC1,–,?,·,–,–,–
COc1ccc2c3c(n(C)c2c1)[C@H](CO)N(C(=O)C1CC1)CC31CCN(C(=O)c2ccncc2)CC1,·,32,·,–,·,–
CC1(C)Cc2c(cnn2-c2ccc(F)cc2)C(NC(=O)c2cnccn2)C1 (stereo not drawn),–,–,–,–,–,–
CC1(C)COC(c2ccc(F)c([N+](=O)[O-])c2)=N1,·,34,–,–,·,·
COc1ccc(NC(=O)COC(=O)CCNS(=O)(=O)c2ccccc2)cc1OC,–,–,–,–,–,–
